Test results as given in ChEMBL document CHEMBL1152851, “Synthesis, cytotoxicity and effects of some 1,2,4-triazole and 1,3,4-thiadiazole derivatives on immunocompetent cells” (Eur J Med Chem, 2009).

Columns and labels:
[1] = Stimulation of immune response in pretreated thymocytes isolated from Graffi myeloid tumor bearing hamster assessed as ratio of migration area of experimental cells to control cells after 16 hrs by indirect agarose technique; format: cell-based; settings: cricetinae, thymocyte
Summary of the method: (§1)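 Cells came from treated tumor-bearing hamsters: spleen cells, thymocytes or blood lymphocytes. They were loaded into 3-mm wells cut in an agarose monolayer in 50 mm Petri dishes and kept 16 h at 37 °C, 5% CO2. The migration area was then measured. The migration index (LIF) is the ratio of experimental to control migration area. Values are means of three experiments.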

[2] = Stimulation of immune response in pretreated spleen cells isolated from Graffi myeloid tumor bearing hamster assessed as rosette formation; format: cell-based; settings: cricetinae
[3] = Stimulation of immune response in pretreated thymocytes isolated from Graffi myeloid tumor bearing hamster assessed as migration area after 16 hrs by indirect agarose technique; format: cell-based; settings: cricetinae, thymocyte; summary of the method: as §1
PBL [4] = assay: Cytotoxicity against PBL isolated from solid form of Graffi myeloid tumor bearing hamster pretreated at 0.5 mg/ml, ip for 5 days measured after 24 hrs by trypan blue assay; settings: Cricetinae
Summary of the method: (§2)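 Tumor-bearing hamsters first received compound at 0.5 mg/ml i.p. Thymocytes or blood lymphocytes were isolated five days later. These were exposed in vitro to serial dilutions of a DMSO stock (5 mg/ml) for 24 h at 37 °C, 5% CO2, then scored with 0.2% trypan blue. Each IC50 is the mean of three parallel samples in three independent experiments.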

[5] = Stimulation of immune response in pretreated spleen cells isolated from Graffi myeloid tumor bearing hamster assessed as migration area after 16 hrs by indirect agarose technique; format: cell-based; settings: cricetinae; summary of the method: as §1
PBL [6] = assay: Stimulation of immune response in pretreated PBL isolated from Graffi myeloid tumor bearing hamster assessed as rosette formation; format: cell-based; settings: cricetinae
[7] = Stimulation of immune response in pretreated spleen cells isolated from Graffi myeloid tumor bearing hamster assessed as number of plaque forming cells after 24 hrs by modified agar-plate method; format: cell-based; settings: cricetinae
Summary of the method: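 Plaque-forming (haemolysin-producing B) cells were counted by the Cunningham–Szenberg method. Cells from treated tumor-bearing hamsters were mixed with complement and sheep red blood cells and loaded into chambers. Haemolytic zones were counted per 10⁶ lymphocytes. Values are means of three experiments, compared against cells from control animals.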

[8] = Cytotoxicity against solid form of Graffi myeloid tumor bearing hamster thymocytes after 24 hrs by trypan blue assay; format: cell-based; settings: cricetinae, thymocyte
Summary of the method: (§3)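 Thymocytes and peripheral blood lymphocytes came from sexually mature hamsters bearing solid Graffi myeloid tumor. Compounds were made up at 0.5 mg/ml in DMSO, and this stock was diluted 1:10, 1:100, 1:1000 and 1:100,000. Equal volumes of cells and dilution were mixed and held 24 h at 37 °C in humidified 5% CO2. Survival was scored by 0.2% trypan blue exclusion under the microscope, and IC50 was derived.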

[9] = Cytotoxicity against thymocytes isolated from solid form of Graffi myeloid tumor bearing hamster pretreated at 0.5 mg/ml, ip for 5 days measured after 24 hrs by trypan blue assay; settings: cricetinae, thymocyte; summary of the method: as §2
[10] = Stimulation of immune response in pretreated thymocytes isolated from Graffi myeloid tumor bearing hamster assessed as number of plaque forming cells after 24 hrs […]; format: cell-based; settings: cricetinae, thymocyte
PBL [11] = assay: Stimulation of immune response in pretreated […] isolated from Graffi myeloid tumor bearing hamster assessed as number of plaque forming cells after 24 hrs […]; format: cell-based; settings: cricetinae
[12] = Stimulation of immune response in pretreated thymocytes isolated from Graffi myeloid tumor bearing hamster assessed as rosette formation; format: cell-based; settings: cricetinae, thymocyte
PBL [13] = assay: Cytotoxicity against solid form of Graffi myeloid tumor bearing hamster PBL after 24 hrs by trypan blue assay; format: cell-based; settings: Cricetinae; summary of the method: as §3
PBL [14] = assay: Stimulation of immune response in pretreated PBL isolated from Graffi myeloid tumor bearing hamster assessed as migration area after 16 hrs by indirect agarose technique; format: cell-based; settings: cricetinae; summary of the method: as §1
PBL [15] = assay: Stimulation of immune response in pretreated PBL isolated from Graffi myeloid tumor bearing hamster assessed as ratio of migration area of experimental cells to control cells after 16 hrs by indirect agarose technique; format: cell-based; settings: cricetinae; summary of the method: as §1
[16] = Stimulation of immune response in pretreated spleen cells isolated from Graffi myeloid tumor bearing hamster assessed as ratio of migration area of experimental cells to control cells after 16 hrs by indirect agarose technique; format: cell-based; settings: cricetinae; summary of the method: as §1
[17] = Cytotoxicity against pretreated spleen cells isolated from Graffi myeloid tumor bearing hamster assessed as full lysis; format: cell-based; settings: cricetinae

Ratio [1] | Activity [2] | Activity [3] [mm2] | Activity [5] [mm2] | Activity (PBL [6]) | Activity [7] | Activity [10] | Activity (PBL [11]) | Activity [12] | Activity (PBL [14]) [mm2] | Ratio (PBL [15]) | Ratio [16] | Compound | IC50 (PBL [4]) [nM] | IC50 [8] [nM] | IC50 [9] [nM] | IC50 (PBL [13]) [nM] | Activity [17]
0.104 | Not Active | 202 | 822 | Not Active | 2010 | 7800 | 5200 | Not Active |  |  |  | CCNC(=S)NNC(=O)c1ccc(-c2ccccc2)s1 | 320 | 2100 | 3500 | 1640 | 
0.954 | Not Active | 1836 | 2332 | Not Active | 4700 | 19200 | 19920 | Not Active |  |  |  | Nn1c(-c2ccc(-c3ccccc3)s2)n[nH]c1=S | 12 | 240 | 0.001 |  | 
0.581 | Not Active | 1118 | 1788 | Not Active | 3928 | 15300 | 14288 | Not Active |  |  |  | CCNc1nnc(-c2cc3c(s2)CCCC3)s1 | 410 | 260 | 0.0052 | 320 | 
0.532 | Not Active | 1024 | 1286 | Not Active | 3920 | 7250 | 5869 | Not Active | 1800 | 1.654 |  | Nn1c(-c2cc3c(s2)CCCC3)n[nH]c1=S | 140 | 2200 | 12 | 2670 | 
0.518 | Not Active | 997 | 1823 | Not Active | 3700 | 5287 | 4992 | Not Active |  | 0.001 | 0 | CCn1c(-c2cc3c(s2)CCCC3)n[nH]c1=S | 290 | 120 | 460 | 1810 | 
0.08 | Not Active | 146 |  | Not Active |  | 2040 | 768 | Not Active |  |  |  | CCNC(=S)NNC(=O)c1cc2c(s1)CCCC2 | 14 | 110 |  |  | Toxic
